# Source: PubChem BioAssay
# FLuc inhib CS – inhibits firefly luciferase, flagging false hits in luciferase inhibition screens | ATPLite firefly luciferase biochemical luminescence, 10 min | P08659 | 200,000 tested, 1.5% active | inhibition, % at 10 µM;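 active means inhibition above about 50% when tested at 10 µM, limit read from the data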
# Target sequence (P08659 whole entry, looked up): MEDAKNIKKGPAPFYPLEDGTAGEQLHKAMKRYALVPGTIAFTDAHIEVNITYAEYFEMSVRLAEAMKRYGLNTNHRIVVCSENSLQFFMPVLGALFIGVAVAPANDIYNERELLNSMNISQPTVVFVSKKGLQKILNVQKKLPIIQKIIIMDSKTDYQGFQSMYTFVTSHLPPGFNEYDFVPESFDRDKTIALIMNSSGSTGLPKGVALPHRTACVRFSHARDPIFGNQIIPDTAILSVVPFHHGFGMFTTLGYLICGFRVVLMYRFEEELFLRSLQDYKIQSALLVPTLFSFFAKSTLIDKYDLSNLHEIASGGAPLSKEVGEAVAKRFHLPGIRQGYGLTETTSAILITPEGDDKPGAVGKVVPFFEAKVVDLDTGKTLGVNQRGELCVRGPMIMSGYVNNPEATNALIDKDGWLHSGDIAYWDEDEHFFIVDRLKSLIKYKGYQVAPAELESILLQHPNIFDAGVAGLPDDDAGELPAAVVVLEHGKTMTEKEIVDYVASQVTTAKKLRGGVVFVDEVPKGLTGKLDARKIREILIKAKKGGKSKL
# FLuc act counter – firefly luciferase counter-screen for stimulation assays; AID 1027; P08659; 200,000 tested, under 10 active; ATPlite luciferase biochemical, luminescence, 10 min; 0 = ATP-free wells, 1 = DMSO control; activation factor at 10 µM;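 active means luciferase activation factor, scaled between plate controls, of at least 2 with compound at 10 µM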
#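 System: cell-free luciferase reagent; medium: PBS as buffer for the ATP substrate; doses: test compounds dosed from 2 mM stocks in 100% DMSO; incubation: 10 min, room temperature; measured by: luminescence from luciferase reaction; read-out: luciferase activation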
# TRAIL sens C8 – sensitizes caspase-8 expressing cells to TRAIL. NB7+C8 cells + TRAIL, ATPlite viability luminescence. inhibition (viability loss, TRAIL sensitization), % at 10 µM. 360,000 tested, 1% active. AID 624354;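 active means compounds causing at least 50% loss of cell viability in the single-dose screen, relative to plate controls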
# PPC-1+TRAIL kill – kills PPC-1 cancer cells in the presence of TRAIL; cell killing (% activity), % at 4 µM or 5 µM; 220,000 tested, 0.41% active; PPC-1 cells + TRAIL, ATPLite viability luminescence; AID 1443;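 active means cell killing above 50% in the first pass at 4 µM, then a duplicate retest at 5 µM averaging 50% or more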
# A number is an active result; 0 = inactive; - = no result shown; ! = not active in a repeat. A selection: hits, their analogues and other compounds. The true share with any hit is near 1.6%.
SMILES,FLuc inhib CS,FLuc act counter,TRAIL sens C8,PPC-1+TRAIL kill
C=Cc1ccc(C2=CC(=O)C[C@H](c3ccc(OC)cc3)C2)cc1,-,-,0,-
CC(C)c1cc(C(=O)N/N=C/c2cccnc2)cs1,64,0,0,0
CCN1/C(=C/c2ccc3cc(C)ccc3[n+]2CC)Sc2ccccc21,0,0,0,66.3
Cc1cc(/C=C2/SC(=O)N(CC(=O)N3CCOCC3)C2=O)c(C)n1-c1ccccc1F,86.7,0,0,52.7
C/C(=N\NC(=O)COc1ccc(C(C)(C)C)cc1)c1ccc(-n2ccnc2)cc1,79.8,0,59.2,0
CCOC(=O)c1cnc2c(N=Nc3cccc(Cl)c3)c(N)nn2c1N,0,0,-,0
O=C(OCn1ncc(Cl)c(Cl)c1=O)c1ccc(C(F)(F)F)cc1,0,0,78,0
O=C(COc1ccc(Cl)cc1)c1ccc(O)cc1O,-,-,0,0
C#Cc1ccc(NC(=O)C2(C)CCN2C(=O)Cc2ccc(C(C)C)cc2)cc1 (configuration not stated),-,-,52.5,-
Cc1ccc(-c2nc(N/N=C/c3cccc([N+](=O)[O-])c3)c3ccccc3n2)cc1,81.6,0,64.5,-
Nc1nn2cc(-c3ccc(Br)cc3)nc2c2ccccc12,-,-,50.7,0
Nc1c(N(C(=O)Nc2ccc(Cl)c(Cl)c2)C2CCCC2)c(=O)[nH]c(=O)n1Cc1ccccc1,0,0,62.9,0
CCOc1ccc(CCNC(=O)Cn2ncn3nc(-c4ccc(OC)cc4)cc3c2=O)cc1OCC,-,-,0,-
CC(=O)c1c(C)[nH]c(C(=O)OC(C)C(=O)NC2CCCCC2)c1C (configuration not stated),-,-,0,-
CC(=O)Nc1ccc(C(=O)N/N=C/c2cccnc2)cc1,0,0,0,0
CCC(C)Sc1cc(-c2nc3ccc(C)cn3c2NCc2ccccc2)ccc1OC (configuration not stated),-,-,84.1!,-
COc1ccc(C(=O)O/N=C(\N)c2ccccc2Cl)cc1OC,-,-,78,-
CCN1/C(=C/C=C/c2sc3ccccc3[n+]2CC)Sc2ccccc21,-,-,71.3,-
O=C(N/N=C/C=C/c1ccccc1)c1cc2c(ccc3ccccc32)o1,0,0,57,0
COCCNC(=O)c1ccc2c3n(nc2c1)-c1ccc(C)cc1CO3,-,-,0,0
CC(/C=N/NC(=O)c1cccs1)=C\c1ccco1,56.7,0,0,0
Cc1nnc(NC(=O)c2nc(S(=O)(=O)Cc3ccccc3)ncc2Cl)s1,-,-,82.9,-
CC(C)(C)C(=O)CN1C(=O)NC(C)(Cc2ccc3c(c2)OCO3)C1=O (configuration not stated),-,-,0,-
COc1ccc2cc(/C=C/C(=O)N3CCN(CC(=O)N4CCCCCC4)CC3)ccc2c1,-,-,0,-
Cc1nn2c(N)c(-c3ccccc3)cnc2c1-c1ccccc1,-,-,0,-
SMILES,FLuc inhib CS,FLuc act counter,TRAIL sens C8,PPC-1+TRAIL kill
Cc1ccc(NC(=O)c2ccc(CSc3nnnn3C)cc2)cc1,56.6,0,57.7,0
Cc1ccc(C(=O)COC(=O)c2cccc(NC(=O)c3ccc([N+](=O)[O-])cc3[N+](=O)[O-])c2)cc1,96.0,0,0,0
Cc1ccc(/C=N/c2sc3c(c2C#N)CCCCC3)o1,91.5,0,0,0
COc1cccc(C(=O)Nc2ccc(C(F)(F)F)n(C)c2=O)c1,56.4,0,0,0
COc1ccc(C(=O)Nc2ccnn2C2CCN(C(=O)c3cc(C)on3)CC2)cc1,-,-,0,-
COc1cccc(/C=N/Nc2ncnc(N)c2[N+](=O)[O-])c1OC,78.1,0,0,0
Cc1[nH]n(-c2ccccc2)c(=O)c1/C=N/NC(=O)c1ccc(O)cc1O,-,-,0,-
COc1ccc(C(=O)N/N=C/c2cccnc2)cc1,-,-,52,-
O=C(NCc1ccc(F)cc1)Nc1cccc(Cl)c1,0,0,0,0
CCCCN(C(=O)C1CC(=O)N(CCc2ccc(OC)c(OC)c2)C1)c1c(N)n(CC(C)C)c(=O)[nH]c1=O (configuration not stated),-,-,0,-
CC(NC(=O)Nc1nnc(C(F)(F)F)s1)(C(F)(F)F)C(F)(F)F,0,0,51.0,0
O=C(N/N=C/c1cccc([N+](=O)[O-])c1)c1cc(-c2ccccc2)nc2ccccc12,0,0,0,0
COCCNC(=O)c1cc(-c2ccc(-c3ccccc3)cc2)nc2ccccc12,-,-,56.4,-
COc1cccc(C(=O)OCC(=O)N2CCc3ccccc3C2)c1OC,-,-,0,-
Cc1ccc2nc(-c3ccc4c(c3)NC(=O)CO4)cn2c1,-,-,0,0
O=C(Nc1ccc([N+](=O)[O-])cc1Cl)c1cc(Cl)ccc1O,-,-,80.3,-
CCOc1ccc(NC2=CC(=O)C(=O)c3ccccc32)cc1,-,-,74.1,-
CN(C)c1ccc(C(=O)n2nnc3ccccc32)cc1,80.9,0,0,0
N#Cc1c(/N=C/c2ccco2)sc2c1CCC2,50.4,0,0,0
O=C(Nc1ncc([N+](=O)[O-])s1)c1ccc2c(c1)OCO2,-,-,68,-
Nc1ccccc1SC1CC(=O)N(c2ccccc2Cl)C1=O (configuration not stated),-,-,0,0
Cc1ccc(-n2[nH]c(C)c(C=Nc3ccc4[nH]c(=O)[nH]c4c3)c2=O)cc1C,0,0,51.3,0
CC1=NN(c2nc(N)nc(/C(C#N)=C/c3ccc([N+](=O)[O-])o3)n2)C(C)(C)C1,-,-,79.5,-
Cc1nc2ccc3nc(NC(=O)c4ccc5c(c4)OCCO5)sc3c2s1,0,0,0,0
Cn1c(=O)[nH]c(=O)c2c1nc(SCc1ccccc1Cl)n2CC(N)=O,-,-,0,-
SMILES,FLuc inhib CS,FLuc act counter,TRAIL sens C8,PPC-1+TRAIL kill
Cc1ccc(-c2cc(-c3ccccc3)nc(N/N=C/c3cccnc3)n2)cc1,-,-,0,-
Cc1ccc(Nc2nc(N)c3ccccc3n2)cc1C,-,-,78.9,-
CCCN(CC(=O)Nc1cc(Cl)ccc1Cl)C(=O)c1ccccn1,-,-,0,-
Cc1nc(Cl)sc1C(=O)Nc1ccc(C(C)(C)C)cc1,-,-,0,-
NC1=NC[C@@H](CC2CCCCC2)N1CCc1cc(C(F)(F)F)cc(C(F)(F)F)c1,-,-,93.3,-
O=C(C[C@H]1C/C=C\C[C@H](NC(=O)OCC2c3ccccc3-c3ccccc32)C(=O)O[C@H](c2ccccc2)CNC1=O)N[C@H](CO)Cc1ccccc1,-,-,84.7,-
CN1CC(c2ccccn2)C2(SC(=S)N(Cc3ccccc3)C2=O)C12C(=O)Nc1ccccc12 (configuration not stated),0,0,0,0
Cc1ccc(-c2nc(CN3CCN(C(=O)C4CCCO4)CC3)cs2)cc1 (configuration not stated),-,-,0,-
Cc1ccc(NC(=O)c2ccc3c(c2)C(=O)N(CC2CCCO2)C3=O)cc1C (configuration not stated),0,0,0,0
CCCCn1c(=O)[nH]c(=O)c2c1nc(Cn1ncc(Cl)c(Cl)c1=O)n2CCC,-,-,95.3,-
